Consider eleven compounds from ChEMBL document CHEMBL1121726, “Pyrazolopyrimidine nucleosides. 12. Synthesis and biological activity of certain pyrazolo[3,4-d]pyrimidine nucleosides related to adenosine” (1981).

Assay [1] concerns L1210. Briefly: Increase in life span of tumor L1210 leukemic mice 1-5 days after 50 mg/kg administered. It counts as functional, Mus musculus. A digest of the protocol: (§1)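 Mice bearing L1210 or P388 leukemia were injected with drug at the listed dose per injection on the listed days after tumor-cell inoculation. ILS was the percentage increase in life span of treated mice over untreated tumor-bearing controls.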

Assay [2] relates to L1210. As to the kind of experiment: In vitro inhibition of growth of L1210 mouse leukemic cells. Format: functional. The settings on record: read-out: ID50 (the source's name). In a few lines:
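L1210 cells grown in static suspension culture in Fischer's medium for leukemic cells of mice, exposed to a range of test-compound concentrations. Growth rate measured over 3 days.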

Assay [3] has as its system L1210. As to the kind of experiment: Toxicity against L1210 leukemic cells 1-5 days after administration of 50 mg/kg of the compound; Yes. Format: functional, organism-based. Also noted: dose 50 mg/kg. The settings on record: Mus musculus. In a few lines:
(§2)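 Mice bearing L1210 or P388 leukemia were injected at the stated dose per injection on the listed days after tumor-cell inoculation. Host toxicity scores whether higher doses on the same schedule caused drug-induced shortening of life span: y = yes, n = no, nt = no higher dose tested.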

For assay [4], the system named is L1210. As to the kind of experiment: […] against L1210 leukemic cells 1-5 days after administration of 200 mg/kg of the compound; Yes. It counts as functional, organism-based. Also noted: dose 200 mg/kg. The note with it: Mus musculus.
For assay [5], the system named is L1210. As to the kind of experiment: Increase in life span of tumor L1210 leukemic mice 1-5 days after 200 mg/kg administered. It counts as functional, Mus musculus. The settings on record: Mus musculus, L1210. A digest of the protocol:
as §1

For assay [6], the system named is L1210. As to the kind of experiment: Increase in life span of tumor L1210 leukemic mice 1-9 days after 400 mg/kg administered. It counts as functional, Mus musculus. In a few lines: as §1
In assay [7] the test system is L1210. Briefly: […] against L1210 leukemic cells 1-9 days after administration of 400 mg/kg of the compound; No higher dose tested. The note with it: Mus musculus. Format: functional, organism-based. On the set-up: dose 400 mg/kg.
In assay [8] the test system is L1210. As to the kind of experiment: […] against L1210 leukemic cells 1-5 days after administration of 400 mg/kg of the compound; No higher dose tested. It counts as functional, organism-based. On the set-up: dose 400 mg/kg. The settings on record: Mus musculus.
Assay [9] deals with L1210. As to the kind of experiment: Increase in life span of tumor L1210 leukemic mice 1-5 day after 400 mg/kg administered. It counts as functional, Mus musculus. A digest of the protocol:
as §1

Assay [10] has as its system L1210. As to the kind of experiment: Toxicity against L1210 leukemic cells 1-5 days after administration of 400 mg/kg of the compound; nt= No higher dose tested. Format: functional, organism-based. On the set-up: dose 400 mg/kg. The note with it: Mus musculus. In a few lines:
as §2

In assay [11] the test system is L1210. Briefly: Increase in life span of tumor L1210 leukemic mice 1-5 days after 400 mg/kg administered. Format: functional, Mus musculus. In a few lines:
as §1

The test system of assay [12] is P388. As to the kind of experiment: Toxicity against P388 leukemic cells 1-9 days after administration of 3 mg/kg of the compound; Yes. It counts as functional, organism-based. Also noted: dose 3 mg/kg. The settings on record: Mus musculus. A digest of the protocol:
as §2

Assay [13] deals with L1210. As to the kind of experiment: Toxicity against L1210 leukemic cells 1-9 days after administration of 3.12 mg/kg of the compound; Yes. It counts as functional, organism-based. On the set-up: dose 3.12 mg/kg. The settings on record: Mus musculus. A digest of the protocol: as §2
Assay [14] has as its system P388. Briefly: Increase in life span of tumor P388 leukemic mice 1-9 days after 3 mg/kg administered. Format: functional, Mus musculus. A digest of the protocol: as §1
Assay [15] relates to L1210. Briefly: Increase in life span of tumor L1210 leukemic mice 1-9 days after 3.12 mg/kg administered. Format: functional, Mus musculus. A digest of the protocol:
as §1

Assay [16] relates to L1210. Briefly: […] against L1210 leukemic cells 1-5 days after administration of 50 mg/kg of the compound; Yes. It counts as functional, organism-based. The note with it: Mus musculus. On the set-up: dose 50 mg/kg.
The subject of assay [17] is L1210. As to the kind of experiment: Increase in life span of tumor L1210 leukemic mice 1-5 day after 50 mg/kg administered. Format: functional, Mus musculus. A digest of the protocol:
as §1

The test system of assay [18] is L1210. As to the kind of experiment: Increase in life span of tumor L1210 leukemic mice 1-9 days after 200 mg/kg administered. It counts as functional, Mus musculus. In a few lines: as §1
The test system of assay [19] is L1210. Briefly: Toxicity against L1210 leukemic cells 1-9 days after administration of 200 mg/kg of the compound; Yes. Format: functional, organism-based. On the set-up: dose 200 mg/kg. The settings on record: Mus musculus. A digest of the protocol: as §2
In assay [20] the test system is P388. Briefly: Increase in life span of tumor P388 leukemic mice 1-9 days after 40 mg/kg administered. Format: functional, Mus musculus. A digest of the protocol: as §1
Assay [21] has as its system L1210. As to the kind of experiment: Number of mice surviving 1 day after 25 mg/kg administered; 2/12. It counts as functional, Mus musculus.
For assay [22], the system named is L1210. As to the kind of experiment: Toxicity against L1210 leukemic cells 1-5 days after administration of 25 mg/kg of the compound; Yes. On the set-up: dose 25 mg/kg. It counts as functional, organism-based. The note with it: Mus musculus. A digest of the protocol:
as §2

Assay [23] concerns L1210. Briefly: Increase in life span of tumor L1210 leukemic mice 1-5 days after 25 mg/kg administered. Format: functional, Mus musculus. In a few lines:
as §1

The test system of assay [24] is P388. As to the kind of experiment: Toxicity against P388 leukemic cells 1-9 days after administration of 40 mg/kg of the compound; Yes. On the set-up: dose 40 mg/kg. The settings on record: Mus musculus. It counts as functional, organism-based. A digest of the protocol: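 Host toxicity was scored in leukemia-bearing mice as drug-induced shortening of life span when higher doses were given on the same schedule: y = yes, n = no, nt = no higher dose tested.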

The test system of assay [25] is L1210. Briefly: Toxicity against L1210 leukemic cells 1-9 days after administration of 100 mg/kg of the compound; nt= No higher dose tested. Format: functional, organism-based. Also noted: dose 100 mg/kg. The settings on record: Mus musculus. In a few lines:
as §2

For assay [26], the system named is L1210. As to the kind of experiment: Increase in life span of tumor L1210 leukemic mice 1-9 days after 100 mg/kg administered. Format: functional, Mus musculus. In a few lines:
as §1

Calls of active or inactive are those of the source. The calls are words filed in the database; no cut-off is given here.

`CNc1ncnc2c1cnn2C1O[C@H](CO)[C@@H](O)[C@H]1O` (some centres not stated) registered an ILS in [1] of 4. Besides, in [2], the IC50 was more than 100 µM. The Toxicity result in assay [3] was “Active”.

For `O=[N+]([O-])c1ccc(CSc2ncnc3c2cnn3C2O[C@H](CO)[C@@H](O)[C@H]2O)cc1` (some centres not stated), the Toxicity result in assay [4] was “Active”. Also, in assay [5], the ILS at 200 mg/kg is 1%.

As for `OC[C@H]1OC(n2ncc3c(N/N=C/c4ccc(N(CCCl)CCCl)cc4)ncnc32)[C@H](O)[C@@H]1O` (some centres not stated), the IC50 in [2] is approximately 10 µM. The compound also yielded an ILS in assay [6] of -7. In addition, the Toxicity entry in [7] was “No higher dose tested”.

With `COc1ncnc2c1cnn2C1O[C@H](CO)[C@@H](O)[C@H]1O` (some centres not stated), the Toxicity result in assay [8] is “No higher dose tested”. In addition, in [9], the ILS is reported as 12.

For `O=c1[nH]cnc2c1cnn2[C@@H]1O[C@H](CO)[C@@H](O)[C@H]1O`, the Toxicity entry in [10] is “No higher dose tested”. In addition, in assay [11], the ILS was determined as 2.

As for `NC(=S)c1nn(C2O[C@H](CO)[C@@H](O)[C@H]2O)c2ncnc(N)c12` (some centres not stated), the Toxicity result in assay [12] and in assay [13] was “Active” in each case. In addition, the ILS in [14] was 34; in [15] it was 46.

Take `CN(C)/C=N/c1ncnc2c1cnn2C1O[C@H](CO)[C@@H](O)[C@H]1O` (some centres not stated): the IC50 in assay [2] is 0.6 µM. For the same compound, the Toxicity result in assay [16] is “Active”. Further, the ILS in [17] was 12.

Turning to `NNc1ncnc2c1cnn2C1O[C@H](CO)[C@@H](O)[C@H]1O` (some centres not stated), in assay [2], the IC50 is 60 µM. The same compound yielded an ILS in [18] of 12. Further, the Toxicity result in assay [19] is “Active”.

`N=C(N)c1nn(C2O[C@H](CO)[C@@H](O)[C@H]2O)c2ncnc(N)c12` (some centres not stated): the results for the ILS in [20] and in [23] were 29 and 98, respectively. The compound further came in with a Cures in assay [21] of 2. For the same compound, the Toxicity result in assay [22] and in assay [24] was “Active” each time.

Regarding `N#Cc1nn(C2O[C@H](CO)[C@@H](O)[C@H]2O)c2ncnc(N)c12` (some centres not stated), in assay [25], the Toxicity result is “No higher dose tested”. Also, in assay [2], the IC50 was 0.079 µM. In assay [26], this compound had an ILS of 27.

`OC[C@H]1OC(n2ncc3c(S)ncnc32)[C@H](O)[C@@H]1O` (some centres not stated): the Toxicity result in assay [10] was “No higher dose tested”. In assay [11], this compound yielded an ILS of -6.
